Measured values reported in PMC3159890 (Frontiers in Pharmacology, 2011).
One block for each compound: values may come before it.

Key:
Format in all cases: cell-based
F508del-CFTR = F508del-CFTR (Homo sapiens, UniProt P13569, DEL508-508); experiment: iodide efflux in CuFi-1 cells
Outline: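 CuFi-1 cells (F508del/F508del, CF bronchial epithelium) grown on collagen type VI-coated flasks in BEGM at 37°C, 5% CO2, media renewed every 2 days, then seeded in 24-well plates. F508del-CFTR rescued by 24 h at 27°C or 24 h at 37°C with miglustat. Iodide efflux stimulated by forskolin 10 μM plus test compound 100 μM. Chloride transport inhibitors, when used, were present in loading solution and efflux buffer.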

wt-CFTR [1] = molecular target: T1, wt-CFTR (Homo sapiens, UniProt P13569); experiment: whole-cell patch-clamp on wt-CFTR-CHO cells
Outline: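 CHO cells stably expressing wt-CFTR, kept in α-MEM-GlutaMAX with 7% FBS and 100 μM methotrexate, were plated in 35-mm dishes. Whole-cell currents sampled at 3 kHz. Holding potential −40 mV, with pulses −100 to +100 mV in 20 mV steps. Capacitance obtained from a 10 mV hyperpolarization; currents normalized per pF. Stimulation with forskolin 1 μM plus test compound 10 μM. Time course: amplitude at +40 mV plotted every 10 s.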

wild-type CFTR = wild-type CFTR (Homo sapiens, UniProt P13569); experiment: iodide efflux in NuLi-1 cells
Outline: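 NuLi-1 cells (non-CF human bronchial epithelium, wild-type CFTR) cultured on collagen type VI-coated flasks in BEGM at 37°C, 5% CO2, media changed every 2 days, and seeded in 24-well plates. Iodide efflux stimulated by forskolin 10 μM plus test compound 100 μM. CFTR-inh172 10 μM was present in loading solution and efflux buffer.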

wt-CFTR-CHO cells = experiment: MTT cytotoxicity assay; settings: 100 μM, 24 h
Outline: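 wt-CFTR-CHO cells in α-MEM-GlutaMAX with 7% FBS and 100 μM methotrexate, exposed 24 h at 37°C to 100 μM test compound; MTT done the next day. PBS wash, then MTT (0.5 mg/ml in PBS) for 4 h at 37°C. Formazan dissolved in DMSO; OD read at 570 nm against 630 nm reference. Mean of three replicates, as percentage of control.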

wt-CFTR [2] = molecular target: T1, wt-CFTR; experiment: iodide efflux in wt-CFTR-CHO cells
Outline: (§1)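 Stably transfected CHO cells (wt-CFTR or G551D-CFTR, methotrexate-selected) seeded in 24-well plates and loaded with 125I; efflux sampled robotically. Rate k = ln(125It1/125It2)/(t1–t2); response = kpeak − kbasal (min−1). Concentration-response curves expressed as percentage of maximal activation. Chloride transport inhibitors, when used, were present in both loading and efflux buffers.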

CHO-K1 = experiment: whole-cell patch-clamp on CHO-K1 cells; settings: forskolin 1 μM; RP193 10 μM
Outline: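 Whole-cell clamp, seals 5–10 GΩ. Pipette (mM): Cs-aspartate/CsCl, 1 EGTA, 10 TES, 3 MgATP, pH 7.2. Bath (mM): 145 NaCl, 4 CsCl, 1 CaCl2, 1 MgCl2, 10 glucose, 10 TES, pH 7.4. Held at −40 mV, stepped −100 to +100 mV in 20 mV increments; sampled at 3 kHz. Currents normalised to capacitance (pA/pF); time course read at +40 mV every 10 s.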

wt-CFTR [3] = molecular target: T1, wt-CFTR; experiment: single-channel cell-attached patch-clamp on wt-CFTR-CHO cells
Outline: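 Cell-attached single-channel recordings on wt-CFTR-CHO cells at room temperature, seals 10–20 GΩ. Bath received forskolin 1 μM, then test compound 10 μM. Pipette (mM): 150 NaCl, 2 MgCl2, 10 TES, pH 7.4. Bath (mM): 145 NaCl, 4 KCl, 2 MgCl2, 10 TES, pH 7.4. Sampled at 3 kHz, filtered at 100 Hz (eight-pole Bessel). Potential = bath minus pipette.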

[4] = system: cAMP levels in wt-CFTR-CHO cells; experiment: cAMP-Screen ELISA determination of cAMP; settings: RP193 100 μM alone or with forskolin 1 μM, 10 min
Outline: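 wt-CFTR-CHO cells incubated with agents for 10 min at 37°C. Reactions then stopped and intracellular cAMP quantified by cAMP-Screen ELISA, following the kit instructions.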

G551D-CFTR = G551D-CFTR (Homo sapiens, UniProt P13569, G551D); experiment: iodide efflux in G551D-CFTR-CHO cells
Outline: as §1

[5] = system: primary cultures of human bronchial epithelial cells (HBEC); experiment: Ussing chamber short-circuit current in primary HBEC cultures; settings: amiloride 10 μM, luminal bath
Outline: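 Primary non-CF bronchial epithelial cells (three lung-resection donors), enzymatically isolated, grown to confluence on permeable collagen supports. Mounted in Ussing chambers in KBR at 37°C, gassed 95% O2-5% CO2. After 20–30 min equilibration and 10 min basal: amiloride 10 μM apical, forskolin 1 μM both sides, test compound basolateral, with 10–15 min stabilisation between additions. ΔIsc = plateau minus pre-addition value; Rt from +2 mV pulses every 90 s.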

EC50 (wt-CFTR [2]): 97 µM
SMILES: Br.CCCCc1c(-c2cccc(O)c2)[nH]c2nccnc12 [RP146, 7-n-Butyl-6-(3-hydroxyphenyl)-5H-pyrrolo[2,3-b]pyrazine hydrobromide]
cytotoxicity (cell viability, MTT) (wt-CFTR-CHO cells): significantly higher cytotoxicity compared to the control conditions

EC50 (wt-CFTR [2]): 78 µM
SMILES: CCCCc1c(-c2ccc(F)cc2)[nH]c2nccnc12 [RP185, 7-n-butyl-6-(4-fluorophenyl)-5H-pyrrolo[2,3-b]pyrazine]
cytotoxicity (cell viability, MTT) (wt-CFTR-CHO cells): not cytotoxic

stimulation of CFTR-dependent iodide efflux (wt-CFTR [2]; RP193 100 μM without forskolin, wt-CFTR-CHO cells): no stimulation of CFTR activity
stimulation of iodide efflux in CuFi-1 cells (F508del-CFTR; cells cultivated at 37°C, RP193 100 μM + forskolin 10 μM): did not stimulate iodide efflux
stimulation of iodide efflux in CuFi-1 cells (F508del-CFTR; cells non-treated with miglustat): no effect
time to significant increase of the whole-cell current (wt-CFTR [1]; RP193 10 μM in presence of forskolin 1 μM): 5 to 7 min
whole-cell current amplitude at +40 mV (wt-CFTR [1]; RP193 10 μM in the presence of 1 μM fsk): 113.8 ± 15.1 pA/pF
average unitary conductance (wt-CFTR [3]; forskolin 1 μM + RP193 10 μM, n = 4): 8.1 ± 0.0 pS
stimulation of iodide efflux in NuLi-1 cells (wild-type CFTR; RP193 100 μM in presence of forskolin 10 μM): stimulated CFTR in NuLi-1 cells
stimulation of iodide efflux in G551D-CFTR-CHO cells (G551D-CFTR; RP193 10 μM in presence of forskolin 10 μM, n = 4): stimulated an efflux
stimulation of iodide efflux in G551D-CFTR-CHO cells (G551D-CFTR; RP193 alone, not shown): did not have any effect
SMILES: CCCCc1c(-c2ccccc2F)[nH]c2nccnc12 [RP193, 7-n-butyl-6-(2-fluorophenyl)-5H-pyrrolo[2,3-b]pyrazine]
stimulation of iodide efflux in CuFi-1 cells (F508del-CFTR; cells 24 h at 27°C, RP193 100 μM in presence of forskolin 10 μM): iodide efflux significantly higher than with forskolin alone
effect on whole-cell current in CHO-K1 (CHO-K1): no effect
single-channel CFTR activity, cell-attached (wt-CFTR [3]; RP193 10 μM in bath, in presence of forskolin 1 μM): progressive and sustained CFTR activity was recorded
dependence of CFTR potentiation on intracellular cAMP levels [4]: independent of intracellular cAMP levels
cytotoxicity (cell viability, MTT) (wt-CFTR-CHO cells): not cytotoxic

The next lines start with the compound.

SMILES: O=C(O)c1ccc(/C=C2\SC(=S)N(c3cccc(C(F)(F)F)c3)C2=O)cc1 [CFTR-inh172, reference compound]
inhibition of RP193-induced iodide efflux in CuFi-1 cells (F508del-CFTR; miglustat-treated cells, CFTRinh-172 10 μM, data not shown): fully inhibited
whole-cell current amplitude at +40 mV after inhibitor (wt-CFTR [1]; CFTR-inh172 10 μM added after fsk 1 μM + RP193 10 μM): 8.2 ± 5.2 pA/pF
inhibition of RP193-stimulated iodide efflux in NuLi-1 cells (wild-type CFTR; CFTR-inh172 10 μM): abolished

SMILES: CCCCc1c(-c2ccc(O)cc2)[nH]c2nccnc12 [RP107, 7-n-butyl-6-(4-hydroxyphenyl)[5H]-pyrrolo[2,3-b]pyrazine]
cytotoxicity (cell viability, MTT) (wt-CFTR-CHO cells): significantly higher cytotoxicity compared to the control conditions

SMILES: Br.CCCCc1c(-c2ccccc2O)[nH]c2nccnc12 [RP173, 7-n-Butyl-6-(2-hydroxyphenyl)-5H-pyrrolo[2,3-b]pyrazine hydrobromide]
cytotoxicity (cell viability, MTT) (wt-CFTR-CHO cells): significantly higher cytotoxicity compared to the control conditions

SMILES: N=C(N)NC(=O)c1nc(Cl)c(N)nc1N [amiloride]
change in Isc [5]: −29.5 ± 4.5 μA/cm^2

SMILES: C=C[C@@]1(C)CC(=O)[C@]2(O)[C@@]3(C)[C@@H](O)CCC(C)(C)[C@@H]3[C@H](O)[C@H](OC(C)=O)[C@@]2(C)O1 [forskolin, reference compound]
whole-cell current amplitude at +40 mV (wt-CFTR [1]; forskolin 1 μM alone): 18.4 ± 6.2 pA/pF
effect on whole-cell current in CHO-K1 (CHO-K1): no effect
stimulation of iodide efflux in G551D-CFTR-CHO cells (G551D-CFTR; forskolin 10 μM alone, compared to basal state): No significant stimulation
